From ChEMBL document CHEMBL4400576, “Identification of Pyrazolo[1,5-a]pyridine-3-carboxamide Diaryl Derivatives as Drug Resistant Antituberculosis Agents” (ACS Med Chem Lett, 2019)
Converted amounts (≈) assume the structure as drawn.

Tests used:
[1] = system: Mycobacterium tuberculosis; assay: Antibacterial activity against Mycobacterium tuberculosis H37Rv harboring LuxAB incubated for 10 days under anaerobic conditions followed by incubation under aerobic conditions for 28 hrs by LORA method; type: functional
Method in brief: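 MIC against H37Rv by low oxygen recovery assay (LORA). Test concentrations 0.02 to 5 μg/mL.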

[2] = system: Mycobacterium tuberculosis; assay: Antibacterial activity against RMP-resistant Mycobacterium tuberculosis after 7 days by microplate alamar blue assay; type: functional; conditions: 168 h
Method in brief: (§1)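 MABA MIC against rINH and rRMP Mtb strains. Test concentrations 0.002 to 0.5 μg/mL.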

[3] = system: Mycobacterium tuberculosis; assay: Antibacterial activity against INH-resistant Mycobacterium tuberculosis after 7 days by microplate alamar blue assay; type: functional; conditions: 168 h; method in brief: as §1
[4] = system: Mycobacterium tuberculosis; assay: Antitubercular activity against Mycobacterium tuberculosis H37Ra harboring pTYOK infected in Balb/c mouse assessed as reduction in bacterial burden administered once daily via oral gavage for 5 days measured post last dose by luminometric method; type: functional, organism-based
Method in brief: (§2)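 Mice infected i.v. with log-phase selectable marker-free autoluminescent Mtb H37Ra, 2 ×10^6 CFU per mouse. Dosed once daily by oral gavage for 5 consecutive days at 10 or 50 mg/kg/day. Untreated group received CMC-Na. Bacterial burden read daily as bioluminescence (RLU) in the same live mice.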

[5] = system: Mycobacterium tuberculosis; assay: Antitubercular activity against Mycobacterium tuberculosis H37Ra harboring pTYOK infected in Balb/c mouse assessed as reduction in lung bacterial burden at 50 mg/kg, po administered once daily via gavage for 5 days measured post last dose by luminometric method; type: functional; method in brief: as §2
[6] = system: Mycobacterium tuberculosis; assay: Antitubercular activity against Mycobacterium tuberculosis H37Ra harboring pTYOK infected in Balb/c mouse assessed as reduction in spleen bacterial burden at 50 mg/kg, po administered once daily via gavage for 5 days measured post last dose by luminometric method; type: functional; method in brief: as §2
[7] = system: Mycobacterium tuberculosis; assay: Antitubercular activity against Mycobacterium tuberculosis H37Ra harboring pTYOK infected in Balb/c mouse assessed as reduction in lung bacterial burden at 10 mg/kg, po administered once daily via gavage for 5 days measured post last dose by luminometric method; type: functional; method in brief: as §2
[8] = system: Mycobacterium tuberculosis; assay: Antitubercular activity against Mycobacterium tuberculosis H37Ra harboring pTYOK infected in Balb/c mouse assessed as reduction in spleen bacterial burden at 10 mg/kg, po administered once daily via gavage for 5 days measured post last dose by luminometric method; type: functional; method in brief: as §2

SMILES | MIC90 [1] [µg/mL] | MIC90 [2] [µg/mL] | MIC90 [3] [µg/mL] | further results
COc1ccn2nc(C)c(C(=O)NCc3ccc(-c4ccc(OC(F)(F)F)cc4)nc3)c2c1 | 4.36 (≈ 9.55 µM) | 0.458 (≈ 1 µM) | 0.004 (≈ 0.00876 µM) | 
COc1ccn2nc(C)c(C(=O)NCc3cn(-c4ccc(OC(F)(F)F)cc4)nn3)c2c1 | > 5 |  |  | 
COc1ccn2nc(C)c(C(=O)NCc3ccc(-c4ccc(OC(F)(F)F)cc4)cc3C)c2c1 | > 5 |  |  | 
COc1ccn2nc(C)c(C(=O)NCc3ccc(-c4ccc(OC(F)(F)F)cc4)cn3)c2c1 | > 5 | < 0.002 | 0.002 (≈ 0.00438 µM) | Activity [4]: Dose-dependent effect; fold change (FC) [5]: 1 log10RLU; fold change (FC) [6]: 0.61 log10RLU
COc1ccn2nc(C)c(C(=O)NCc3ccc(-c4ccc(OC(F)(F)F)cc4)s3)c2c1 | > 5 | 0.465 (≈ 1.01 µM) | 0.002 (≈ 0.00433 µM) | 
COc1ccn2nc(C)c(C(=O)NCc3cnc(-c4ccc(OC(F)(F)F)cc4)s3)c2c1 | > 5 |  |  | 
COc1ccn2nc(C)c(C(=O)NCc3ccc(-c4ccc(OC(F)(F)F)cc4)c(F)c3)c2c1 | > 5 | < 0.002 | 0.004 (≈ 0.00845 µM) | 
COc1ccn2nc(C)c(C(=O)NCc3ncc(-c4ccc(OC(F)(F)F)cc4)o3)c2c1 | 2.84 (≈ 6.36 µM) |  |  | 
COc1ccn2nc(C)c(C(=O)NCc3ccc(-c4ccc(OC(F)(F)F)cc4)cc3F)c2c1 | > 5 | < 0.002 | 0.004 (≈ 0.00845 µM) | 
COc1ccn2nc(C)c(C(=O)NCc3ccc(-c4ccc(OC(F)(F)F)cc4)c(C(F)(F)F)c3)c2c1 | > 5 | < 0.002 | 0.003 (≈ 0.00573 µM) | 
COc1ccn2nc(C)c(C(=O)NCc3ccc(-c4ccc(OC(F)(F)F)cc4)cc3OC)c2c1 | 2.25 (≈ 4.63 µM) |  |  | 
COc1ccn2nc(C)c(C(=O)NCc3ccc(-c4ccc(OC(F)(F)F)cc4)c(C)c3)c2c1 | 2.28 (≈ 4.86 µM) | < 0.002 | < 0.002 | 
COc1ccn2nc(C)c(C(=O)NCc3nnc(-c4ccc(OC(F)(F)F)cc4)o3)c2c1 | > 5 |  |  | 
COc1nc2ccc(Br)cc2cc1[C@@H](c1ccccc1)[C@@](O)(CCN(C)C)c1cccc2ccccc12 [BEDAQUILINE] |  | < 0.016 | < 0.016 | 
COc1ccn2nc(C)c(C(=O)NCc3ccc(-c4ccc(OC(F)(F)F)cc4)cc3C(F)(F)F)c2c1 | > 5 |  |  | 
NNC(=O)c1ccncc1 [ISONIAZID] | > 128 | 0.438 (≈ 3.19 µM) | > 8 | 
CC(=O)NC[C@H]1CN(c2ccc(N3CCOCC3)c(F)c2)C(=O)O1 [LINEZOLID] | 5.98 (≈ 17.7 µM) | 1.87 (≈ 5.54 µM) | 0.953 (≈ 2.82 µM) | 
COc1ccn2nc(C)c(C(=O)NCc3ccc(-c4ccc(OC(F)(F)F)cc4)c(OC)c3)c2c1 | > 5 | < 0.002 | 0.003 (≈ 0.00618 µM) | 
COc1ccn2nc(C)c(C(=O)NCc3ncc(-c4ccc(OC(F)(F)F)cc4)[nH]3)c2c1 | > 5 |  |  | 
CO[C@H]1/C=C/O[C@@]2(C)Oc3c(C)c(O)c4c(O)c(c(/C=N/N5CCN(C)CC5)c(O)c4c3C2=O)NC(=O)/C(C)=C\C=C\[C@H](C)[C@H](O)[C@@H](C)[C@@H](O)[C@@H](C)[C@H](OC(C)=O)[C@@H]1C [RIFAMPIN] | 2.95 (≈ 3.58 µM) | > 2 | < 0.008 | fold change (FC) [7]: 1.42 log10RLU; fold change (FC) [8]: 1.34 log10RLU
